Source: ChEMBL document CHEMBL4177671, “Selenium-containing analogues of WC-9 are extremely potent inhibitors of Trypanosoma cruzi proliferation” (Bioorg Med Chem, 2017)

Tests used:
Toxoplasma gondii = test: Antiparasitic activity against tachyzoite stage of Toxoplasma gondii expressing red fluorescent protein infected in gamma-irradiated African green monkey Vero cells by fluorescence assay; format: functional; conditions: light or radiation study, read-out: ED50 (the source's name)
Method in brief: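 Tachyzoites expressing red fluorescent protein, assayed per an earlier method with published modifications. Plates were read with lids on, bottom read, excitation 544 nm and emission 590 nm. Values are the mean of one experiment carried out in triplicate.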

Trypanosoma cruzi = test: Antitrypanosomal activity against tdTomato red labeled trypomastigote stage of Trypanosoma cruzi infected in gamma-irradiated African green monkey Vero cells after 3 days by fluorescence assay; format: functional; conditions: light or radiation study, 72 h, read-out: ED50 (the source's name)
Method in brief: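 Vero cells, gamma-irradiated at 2,000 Rads, were seeded at 3.4×10^4 per well in RPMI with 10% FBS and incubated overnight at 35 °C, 7% CO2. They were infected with 3.4×10^5 CL-strain tdTomato trypomastigotes per well for 5 h, then washed. Serial dilutions of 1.56–25 μM were run in quadruplicate, with benznidazole at 0.39–6.25 μM. Fluorescence was read at day 3. ED50 was obtained by non-linear regression.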

[1] = Cytotoxicity against African green monkey Vero cells after 3 to 4 days by Alamar Blue dye-based spectrophotometric method; format: cell-based; conditions: chlorocebus sabaeus, read-out: ED50 (the source's name)
Method in brief: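 Vero cell cytotoxicity was measured by Alamar Blue assay following a previously described method.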

[2] = Selectivity index, ratio of ED50 for African green monkey Vero cells to ED50 for Trypanosoma cruzi; format: toxicity; conditions: Vero cells versus Trypanosoma cruzi, read-out: Ratio ED50
Method in brief: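 Calculated as ED50 for Vero cytotoxicity divided by ED50 for the parasite.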

**Q.** Which results are given for `N#CSCCOc1ccc(Oc2ccccc2)cc1`?
**A.** EC50 (Toxoplasma gondii): 4.8 µM; EC50 (Trypanosoma cruzi): 5000 nM; CC50 [1]: 82.6 µM

**Q.** With `N#CSCc1cc2cc(Oc3ccccc3)ccc2o1` as the compound, how does the EC50 (Trypanosoma cruzi) read?
**A.** 5190 nM

**Q.** Which EC50 (Trypanosoma cruzi) does the source give for `N#COCCOc1ccc(Oc2ccccc2)cc1` here?
**A.** > 10000 nM

**Q.** For `N#C[Se]CCOc1ccc(Oc2cccc(F)c2)cc1`, which selectivity ratio [2] is on record?
**A.** 1800

**Q.** What about the EC50 (Trypanosoma cruzi) of the same compound?
**A.** 85 nM

**Q.** What about the CC50 [1] of the same compound?
**A.** 153 µM

**Q.** With `N#C[Se]CCOc1cccc(Oc2ccccc2F)c1` as the compound, how does the selectivity ratio [2] read?
**A.** 1110

**Q.** What about the EC50 (Trypanosoma cruzi) of the same compound?
**A.** 126 nM

**Q.** And the CC50 [1]?
**A.** 140 µM

**Q.** With `N#C[Se]CCOc1cccc(I)c1` as the compound, how does the selectivity ratio [2] read?
**A.** > 11.5

**Q.** What about the EC50 (Trypanosoma cruzi) of the same compound?
**A.** 5440 nM

**Q.** And the CC50 [1]?
**A.** > 62.5 µM

**Q.** Which selectivity ratio [2] does the source give for `N#C[Se]CCOc1ccc(Cl)cc1Cl` here?
**A.** > 45.3

**Q.** What about the EC50 (Trypanosoma cruzi) of the same compound?
**A.** 1380 nM

**Q.** And the CC50 [1]?
**A.** > 62.5 µM

**Q.** Which EC50 (Toxoplasma gondii) does the source give for `N#CSCCOc1ccc(Sc2ccccc2)cc1` here?
**A.** 4.58 µM

**Q.** What about the selectivity ratio [2] of the same compound?
**A.** > 10.9

**Q.** What about the EC50 (Trypanosoma cruzi) of the same compound?
**A.** 5730 nM

**Q.** And the CC50 [1]?
**A.** > 62.5 µM

**Q.** For `N#C[Se]CCOc1cccc(Oc2ccc(F)cc2)c1`, which selectivity ratio [2] is on record?
**A.** > 1260

**Q.** And the EC50 (Trypanosoma cruzi)?
**A.** 99 nM

**Q.** And the CC50 [1]?
**A.** > 125 µM

**Q.** With `N#C[Se]CCOc1cccc(Oc2ccccc2)c1` as the compound, how does the EC50 (Toxoplasma gondii) read?
**A.** 2.87 µM

**Q.** And the selectivity ratio [2]?
**A.** > 1760

**Q.** What about the EC50 (Trypanosoma cruzi) of the same compound?
**A.** 85 nM

**Q.** What about the CC50 [1] of the same compound?
**A.** > 150 µM

**Q.** With `N#C[Se]CCOc1ccc(Oc2ccc(F)cc2)cc1` as the compound, how does the EC50 (Trypanosoma cruzi) read?
**A.** 271 nM

**Q.** What about the CC50 [1] of the same compound?
**A.** 122 µM

**Q.** For `CCOP(=O)(OCC)C(CNCCOc1ccccc1)P(=O)(OCC)OCC`, which EC50 (Trypanosoma cruzi) is on record?
**A.** 5380 nM

**Q.** For `N#C[Se]CCOc1cccc(Oc2ccc(Cl)cc2)c1`, which selectivity ratio [2] is on record?
**A.** > 1100

**Q.** What about the EC50 (Trypanosoma cruzi) of the same compound?
**A.** 114 nM

**Q.** What about the CC50 [1] of the same compound?
**A.** > 125 µM

**Q.** For `NC(=O)OCCOc1ccc(Oc2ccccc2)cc1`, which EC50 (Trypanosoma cruzi) is on record?
**A.** > 10000 nM

**Q.** Which EC50 (Trypanosoma cruzi) does the source give for `O=P(O)(O)C(CNCCOc1ccccc1)P(=O)(O)O` here?
**A.** 5690 nM

**Q.** For `N#CSCC1Cc2cc(Oc3ccccc3)ccc2O1` (stereo not drawn), which EC50 (Toxoplasma gondii) is on record?
**A.** > 10 µM

**Q.** What about the selectivity ratio [2] of the same compound?
**A.** > 10.4

**Q.** What about the EC50 (Trypanosoma cruzi) of the same compound?
**A.** 5990 nM

**Q.** And the CC50 [1]?
**A.** > 62.5 µM

**Q.** With `O=[N+]([O-])c1ccc(Oc2cccc(Br)c2)cc1` as the compound, how does the EC50 (Trypanosoma cruzi) read?
**A.** > 100000 nM

**Q.** Which results are given for `N#C[Se]CCOc1ccc(Oc2ccccc2)cc1`?
**A.** EC50 (Toxoplasma gondii): 3.7 µM; selectivity ratio [2]: > 917; EC50 (Trypanosoma cruzi): 109 nM; CC50 [1]: > 100 µM

**Q.** With `N#C[Se]CCOc1cccc(Oc2cccc(F)c2)c1` as the compound, how does the selectivity ratio [2] read?
**A.** > 833

**Q.** And the EC50 (Trypanosoma cruzi)?
**A.** 75 nM

**Q.** What about the CC50 [1] of the same compound?
**A.** > 62.5 µM

**Q.** Which results are given for `N#C[Se]CCOc1ccc(I)cc1`?
**A.** EC50 (Trypanosoma cruzi): > 10000 nM; CC50 [1]: > 50 µM

**Q.** What does the source list for `N#CSCCOc1cccc(Sc2ccccc2)c1`?
**A.** EC50 (Toxoplasma gondii): 3.58 µM; EC50 (Trypanosoma cruzi): > 10000 nM; CC50 [1]: > 50 µM

**Q.** For `N#C[Se]CC1Cc2cc(Oc3ccccc3)ccc2O1` (racemic), which selectivity ratio [2] is on record?
**A.** > 1500

**Q.** What about the EC50 (Trypanosoma cruzi) of the same compound?
**A.** 83 nM

**Q.** And the CC50 [1]?
**A.** > 125 µM

**Q.** Which selectivity ratio [2] does the source give for `N#C[Se]CC1Cc2ccc(Oc3ccccc3)cc2O1` (racemic) here?
**A.** > 1040

**Q.** And the EC50 (Trypanosoma cruzi)?
**A.** 120 nM

**Q.** What about the CC50 [1] of the same compound?
**A.** > 125 µM

**Q.** Which selectivity ratio [2] does the source give for `N#C[Se]CC1Cc2c(Oc3ccccc3)cccc2O1` (racemic) here?
**A.** > 307

**Q.** And the EC50 (Trypanosoma cruzi)?
**A.** 407 nM

**Q.** What about the CC50 [1] of the same compound?
**A.** > 125 µM

**Q.** With `O=C(Cn1ccnc1[N+](=O)[O-])NCc1ccccc1` [BENZNIDAZOLE] as the compound, how does the EC50 (Trypanosoma cruzi) read?
**A.** 1500 nM
